# Hits are enriched below; roughly 2% of the tested compounds scored in any of these assays.
# TWEAK Fn14 block: inhibitors of TWEAK-Fn14 signaling, primary screen, luciferase reporter cells, uHTS; TWEAK-stimulated Fn14 reporter cells, luciferase luminescence, 8 h; inhibition, % at 10 µM; 360,000 compounds, 2% hits; AID 1159606, 2016; in the data active means inhibition above about 50%
# CaV13 ICDI inh: Primary screen for inhibitors of IQ motif and Ca2+-dependent inactivation inhibitor domain binding in CACNA1D, Förster resonance energy transfer in living cells, … | inhibition, % at 12.3 µM | 340,000 compounds, 0.098% hits | HEK cells, CFP/YFP FRET ICDI-IQ, plate reader, 10 min; percent FRET-ratio fall versus neutral wells;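 active means mean replicate inhibition of at least 30% and at least 1% of replicates passing that level; inconclusive means only one of the two criteria is met; inactive means neither criterion is met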;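 further: 0% = median of the neutral control wells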
# LGR2 antag: inhibitors of bursicon-induced LGR2 CRE-luciferase signal, primary screen, cell-based, HEK293, CRE-luciferase reporter, bursicon stimulation; inhibition, % at 9.99 µM; Drosophila bursicon receptor LGR2 (rickets); bursicon-stimulated, 4 h; 380,000 compounds, 0.35% hits;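 active means drop in luminescence signal, shown as inhibition above about 50% in the replicate tests, limit read from the data, passing the limit was not always enough; inconclusive means probably only some replicates passing the limit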;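 further: agonist challenge used bursicon conditioned medium at about half maximal strength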
# TROY signal inh: inhibitors of TROY-driven NF-kB signaling, primary screen, Q293 LMP1-TROYcd cells, NF-kB luciferase, uHTS. inhibition, % at 10 µM. Q293 LMP1-TROYcd NF-kB luciferase reporter, 4 h. AID 1347056, 2019. 360,000 compounds, 0.98% hits;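 active means compounds whose plate-normalised and pattern-corrected inhibition of the luciferase reporter signal at the single screening dose is 50% or more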
# XiGFP reactiv: activators of inactive X chromosome reactivation, primary screen, imaging, XiGFP fibroblasts, GFP high-content imaging, set 2; XiGFP mouse fibroblasts, % GFP-positive cells imaging, 3 d; cells co-treated with 5-aza-dC sensitizer; scaled so ellipticine positive control = 100%; 360,000 compounds, 0.055% hits; AID 743238, 2013; activation, % at 7.58 µM;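 active means mean normalized replicate activation at least 10% and every replicate at or above 10%; inconclusive means only one of the two criteria met; inactive means mean below 10% and not all replicates reach 10%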;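 further: 0% = median of on-plate neutral control wells and 100% = ellipticine 6 µM median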
#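 Material: XiGFP fibroblasts, SV40-immortalized. Buffer or medium: DMEM plus 5-aza-dC sensitizer. Compound: single concentration per compound, delivered by pin transfer. Times: 3 days compound exposure. Controls: ellipticine 6 µM.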
# * = called active by the depositor; ? = inconclusive; . = not tested or not shown; + = active, no number.
SMILES,TWEAK Fn14 block,CaV13 ICDI inh,LGR2 antag,TROY signal inh,XiGFP reactiv
CCOC(=O)C1=C(C)Nc2ccc(C)cc2S1,96*,-2,.,22,.
C[C@H](CO)N1C[C@H](C)[C@@H](CN(C)S(=O)(=O)c2cccs2)Oc2ccc(NC(=O)Nc3ccc4c(c3)OCO4)cc2CC1=O,.,.,-13,.,0
Cc1ccccc1CS(=O)(=O)c1ccc(C(=O)N2CCC(C)CC2)cc1[N+](=O)[O-],56*,0,4,3,0
O=c1c(=NNc2ccccc2Cl)c(=O)c2ccccc12,98*,-7,16,67*,.
Nc1c(-c2ccc(Cl)cc2)cnc2c(-c3ccc(F)cc3)cnn12,-16,-18,-121,37,0
COc1ccc(NC(=O)C2Cc3c(-c4ccccc4Oc4ccccc4)ccnc3O2)cc1OC (configuration not stated),63*,-7,30,43,0
Cc1cc(-c2ccccc2)c2ccc(NC(=O)C(C)(C)C)nc2n1,-12,45*,19,-12,0
COc1ccc(Nc2nc(-c3cccs3)nc3ccccc23)cc1S(=O)(=O)N1CCOCC1,97*,-2,16,27,0
COc1ccccc1OCC(=O)/C=C1/N(C)c2ccccc2C1(C)C,17,-18,30,13,0
N=c1oc2cc(O)ccc2cc1C(=O)Nc1ccc(Br)cc1,72*,+,-85,29,0
O=C(Nc1ccccc1)c1cc(C2CCCN(C(=O)C/C=C/c3ccccc3)C2)on1 (configuration not stated),7,-10,-40,7,0
CC(=O)c1c(C)n(-c2ccc(C)cc2C)c2ccc(O)cc12,58*,-4,21,22,0
Cc1csc(NC(=O)c2nc3nccc(C)n3n2)n1,6,-2,.,-34,.
O=C1c2ccccc2NC(c2ccc3c(c2)OCCO3)N1c1ccc2c(c1)OCCO2 (configuration not stated),59*,-5,.,59*,.
CCCCn1nnnc1C(c1cc2ccccc2o1)N1CCN(c2c(C)cccc2C)CC1 (configuration not stated),18,-5,-20,-9,0
Cc1ccc(C(=O)NNC(=S)NC(=O)c2ccc(Cl)cc2)cc1,-108,-6,.,-37,.
CCC(=O)N1C[C@@H](C)[C@@H](OC)CN(C)C(=O)c2cc(NC(=O)c3ccc(F)cc3)ccc2OC[C@H]1C,.,.,-1,.,0
CO[C@@H]1CN(C)C(=O)c2ccc(NS(C)(=O)=O)cc2OC[C@@H](C)N(Cc2cccnc2)C[C@H]1C,.,.,6,.,0
COc1ccc(NC(=O)c2ccc3c(c2)NC(=O)CS3)cc1S(=O)(=O)Nc1ccc(Br)cc1,17,8,16,31,0
O=C1CCCN1Cc1ncnn1-c1ccccc1,65*,-6,.,.,.
COc1cc([N+](=O)[O-])cc(/C=N/NC(=O)c2ccc(NC(=O)c3ccc(C)cc3)cc2)c1O,70*,-2,28,-1,0
O=C(NCc1ccc(F)cc1)[C@@H]1[C@@H](CO)[C@@H]2Cn3c(cccc3=O)[C@@H]2N1CCC(F)(F)F,.,.,-12,.,0
COc1ccc(C(=O)CN2C(=O)c3ccccc3S2(=O)=O)cc1Br,62*,.,37,35,0
CCC(C)(NC(=O)c1ccc2c(c1)OCO2)C(=O)NC1CCCCC1 (configuration not stated),51*,-4,-11,7,0
COc1cc(NC(C)CCCN)c2ncccc2c1 (configuration not stated),86*,-5,.,-4,0
SMILES,TWEAK Fn14 block,CaV13 ICDI inh,LGR2 antag,TROY signal inh,XiGFP reactiv
Cc1sc2ncnc(N3CCC(C(=O)Nc4ccc(OC(F)F)c(Cl)c4)CC3)c2c1C,25,-14,?,51*,0
Cc1[nH]nc2ncc(C(=O)c3ccccc3O)cc12,59*,-5,.,49,.
Cc1c(-c2ccccc2)oc2c(C(=O)N3CCN(c4ccccc4F)CC3)cccc2c1=O,54*,-12,-9,18,.
CCC(C(=O)Nc1ccc(S(=O)(=O)Nc2ncccn2)cc1)c1ccccc1 (configuration not stated),86*,-20,15,14,0
Cc1ccc2nc(NC(=O)c3ccc(OCC4CCCO4)cc3)sc2c1 (configuration not stated),90*,-6,5,37,0
O=C1/C(=C/c2ccccc2Cl)SC(=S)N1CCCC(=O)N(CCO)c1ccccc1,60*,.,12,63*,0
CCn1c(CCNC(=O)c2ccc(OC)cc2)nnc1SCc1ccc(Cl)c(Cl)c1,14,-3,9,19,0
Cc1ccc(-n2ncc(Br)c(Br)c2=O)cc1,78*,.,.,69*,.
Cc1ccc(C(=O)O)cc1N1C(=O)c2cccc3c([N+](=O)[O-])ccc(c23)C1=O,13,-53,-3,-20,3
COc1cc(NC(=O)c2cc3ccccc3cc2O)c(OC)cc1Cl,67*,-15,35,45,0
C[C@@H]1CN([C@H](C)CO)C(=O)c2cc(-c3ccncc3)cnc2O[C@H]1CN(C)C(=O)NC1CCCC1,.,.,10,.,0
Cc1cc(O)c(C=O)c2c1C(=O)Oc1c(CO)c(O)c3c(c1O2)C(O)OC3=O (configuration not stated),56*,.,.,-5,.
O=[N+]([O-])c1ccc(/C=N/Nc2nc(N3CCCCC3)nc(N3CCCCC3)n2)cc1,-4,-5,.,-12,0
COCC(=O)N1[C@H](CO)[C@@H](c2ccccc2)C12CN(C(=O)c1cccc(F)c1)C2,.,.,5,.,0
Cc1noc(C)c1NC(=O)N(C)C[C@H]1Oc2ccc(NC(=O)CCCCCC(=O)Nc3ccccc3N)cc2CC(=O)N([C@@H](C)CO)C[C@@H]1C,.,.,-18,.,0
C[C@@H]1CN([C@H](C)CO)C(=O)c2cc(-c3ccccc3F)cnc2O[C@@H]1CN(C)Cc1ccc(F)cc1,.,.,3,.,0
COc1cc(C2CC(=O)c3c([nH]c(C(=O)OCCOC(C)C)c3C)C2)cc(OC)c1OC (configuration not stated),61*,-10,21,41,0
C[C@H](CO)N1C[C@H](C)[C@H](CN(C)S(=O)(=O)c2cccc(F)c2)Oc2ncc(C#CC3CC3)cc2C1=O,.,.,20,.,-1
COc1ccc(-c2ccc3c(c2)O[C@H](CN(C)C(C)=O)[C@H](C)CN([C@H](C)CO)S3(=O)=O)cc1,.,.,16,.,-1
Cc1ccc(NC(=O)c2ccc(S(=O)(=O)N(C)c3ccccc3)cc2)cc1S(=O)(=O)N1CCOCC1,59*,-6,9,39,0
O=C(COC(=O)C1CC(=O)N(c2ccc3c(c2)OCCO3)C1)NC1CCCc2ccccc21 (configuration not stated),56*,-7,.,41,.
O=C(C[C@@H]1CC[C@H](NS(=O)(=O)c2ccc(F)cc2)[C@H](CO)O1)NCc1ccccc1F,.,.,-9,.,0

# Screens (PubChem)
